Compound activity from PubChem BioAssay.
TDP2 inh = TDP2 (human) inhibition, absorbance primary screen; O95551; recombinant TDP2, T5PNP hydrolysis, p-nitrophenol absorbance 415 nm; inhibition, % at 12.8 µM; 370,000 compounds, 0.34% hits;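 active = inhibition above the mean of all tested compounds plus 3 SD, set per campaign, cut at about 25% in these data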
Target sequence (O95551 whole entry, looked up): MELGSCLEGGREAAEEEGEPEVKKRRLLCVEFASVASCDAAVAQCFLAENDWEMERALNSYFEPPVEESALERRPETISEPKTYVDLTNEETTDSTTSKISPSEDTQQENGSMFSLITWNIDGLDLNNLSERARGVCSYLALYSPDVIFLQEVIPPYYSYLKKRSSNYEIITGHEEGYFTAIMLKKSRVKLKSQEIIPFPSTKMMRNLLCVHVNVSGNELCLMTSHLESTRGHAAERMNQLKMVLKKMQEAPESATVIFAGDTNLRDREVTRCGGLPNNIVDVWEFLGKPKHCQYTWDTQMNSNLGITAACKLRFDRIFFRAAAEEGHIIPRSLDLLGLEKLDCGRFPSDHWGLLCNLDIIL
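Assay system: Recombinant human TDP2 | Quantity: 120 nM TDP2 per well | Incubation: 2 h at 37 °C | Signal: Epi absorbance | Evaluation: Percent inhibition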
PAFAH1B3 inh = blocks human PAF acetylhydrolase 1B catalytic subunit 3. recombinant PAFAH1B3, FP-rhodamine probe, fluorescence polarization. 340,000 compounds, 0.28% hits. inhibition, % at 3.39 µM;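 active = inhibition above the screen-wide average of all tested compounds plus 3 SD, cut at about 25% in these data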
Target sequence (Q15102 whole entry, looked up): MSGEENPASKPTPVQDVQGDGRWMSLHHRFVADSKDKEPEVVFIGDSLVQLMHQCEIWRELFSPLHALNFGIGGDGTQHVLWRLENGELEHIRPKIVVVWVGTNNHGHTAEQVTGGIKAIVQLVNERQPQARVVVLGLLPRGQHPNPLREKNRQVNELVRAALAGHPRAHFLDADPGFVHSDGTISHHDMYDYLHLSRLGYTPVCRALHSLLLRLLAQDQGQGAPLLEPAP
Apaf-1 inh = human Apaf-1 inhibition; reconstituted apoptosome caspase-3 activity, DEVD-Rh110 fluorescence; inhibition, % at 20 µM; 330,000 compounds, 0.71% hits; AID 489030; active = inhibition of at least 40% at 20 µM
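Material: reconstituted apoptosome with Apaf-1, cytochrome c, caspase-9, procaspase-3, dATP / Buffer or medium: pH 7.5 Hepes buffer with CHAPS, BSA, DTT / Also added: cytochrome c with DEVD-Rh110 / Schedule: compound with Apaf-1, dATP, procaspase-3 30 min, then 50 min reaction, room temperature / Technique: rhodamine 110 fluorescence at Ex 480/Em 540 nm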
PAFAH2 FP inh = PAFAH2 (human) inhibition. AID 492956. 340,000 compounds, 0.99% hits. Q99487. inhibition, % at 3.39 µM. recombinant PAFAH2, FP-rhodamine activity probe, fluorescence polarization;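 active = inhibition above the mean over all tested compounds plus 3 SD, cut at about 30% in these data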;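 note: inhibitors block probe labeling of enzyme so polarization drops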
PAFAH1B2 FP inh = inhibitors of human PAFAH1B2. recombinant PAFAH1B2, FP-rhodamine activity probe, fluorescence polarization. inhibition, % at 3.39 µM. 340,000 compounds, 1.2% hits. AID 492953;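 active = inhibition above the mean of all tested compounds plus 3 SD, cut at about 24% in these data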
PAFAH2 confirm = PAFAH2 (human) inhibition, confirmed. AID 493030. inhibition, % at 3.39 µM. recombinant PAFAH2, FP-rhodamine activity probe, fluorescence polarization. shares compounds with PAFAH2 FP inh. 2,300 compounds, 65% hits;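 active = mean inhibition over three repeats above a set limit taken from the earlier primary screen, cut at about 30% in these data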;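 note: inhibitor blocks binding of rhodamine activity probe so polarization falls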
A number is an active result; i = inactive; nt = no result given. Compounds with a hit are over-represented: about 2.3% of the library has one in this group of screens.

SMILES | TDP2 inh | PAFAH1B3 inh | Apaf-1 inh | PAFAH2 FP inh | PAFAH1B2 FP inh | PAFAH2 confirm
N#Cc1c(N)nc2c(c1N)CC(=O)N2c1ccccc1-c1ccccc1 | i | i | i | i | i | nt
CCc1noc(C)c1C(=O)N1CCN(CC(=O)OC)CC1 | i | nt | nt | nt | nt | nt
O=C(Nc1ccc(S(=O)(=O)Nc2ncccn2)cc1)c1ccccc1NS(=O)(=O)c1ccc(Cl)cc1 | i | i | i | 50 | i | 50
COc1ccc(OC)c(/C=C/C(=O)OCC(=O)Nc2ccc(Cl)c(S(=O)(=O)N(C)C)c2)c1 | i | i | i | 45.5 | i | 42.3
CCCC1CCC2(CCCN2CCOC(=S)NCc2cccc(C)c2)CC1 (stereo unspecified) | i | nt | nt | nt | nt | nt
O=C(CN1C(=O)C2CCCCN2C(=O)c2ccccc21)N1CCCC1 (stereo unspecified) | i | nt | nt | nt | nt | nt
CCN(CC)S(=O)(=O)c1ccc(C)c(NC(=O)COC(=O)c2ccc(C)c(S(=O)(=O)N3CCOCC3)c2)c1 | i | i | i | 81 | i | 61
O=C(COC(=O)/C=C/c1ccc(OC(F)F)cc1)NC1CCCCCC1 | i | i | i | 75 | i | 70
COc1cccc(C(=O)O/N=C2\CCS(=O)(=O)c3sccc32)c1 | i | i | i | 70 | i | 37
COc1ccc(NC(=O)COC(=O)c2ccccc2SCC(=O)N2CCCC2)cc1 | i | i | i | 61 | i | 62
CCOc1ccc(NC(=S)NS(=O)(=O)c2cc(Br)ccc2OCC)cc1 | i | nt | i | nt | nt | nt
CC(=O)N[C@@H]1C[C@@H]2O[C@H](CO)CC[C@@H]2O[C@@H]1CCc1ccc(C#CC2(O)CCCC2)cc1 | i | nt | nt | nt | nt | nt
Cc1nn(C2CCS(=O)(=O)C2)c(Cl)c1/C=C/C(=O)OCC(=O)Nc1ccccc1[N+](=O)[O-] (stereo unspecified) | i | i | i | 75 | i | 74
O=C(CN(Cc1cccs1)C(=O)CNS(=O)(=O)c1ccc(Cl)cc1)NCc1ccco1 | i | i | i | 30 | i | i
CC(C)(C)c1ccc(S(=O)(=O)N2CC(C(=O)O)Oc3ccc(Cl)cc32)cc1 (stereo unspecified) | i | i | i | 34 | i | i
O=C(NC1CCCC1)C1CCN(C(=O)c2ccccc2Cl)CC1 | i | i | i | i | i | nt
Cc1ccc(C(=O)OCC(=O)Nc2ccc(Cl)cn2)s1 | i | i | i | 71 | i | 63
CCN(CC)c1ccc(C(=O)OCC(=O)N2CCCC2)cc1 | nt | i | i | 35.9 | i | i
O=C(COC(=O)CCC1CCCC1)Nc1ccc(F)cc1Cl | i | i | i | i | i | nt
CN(C(=O)CNC(=O)c1ccccc1OCC(=O)Nc1ccc(I)cc1)c1ccccc1 | i | nt | nt | nt | nt | nt
O=C(OCc1cc(=O)n2c(n1)sc1ccccc12)c1ccc(O)cc1 | i | i | i | 34 | i | i
O=C(C(=O)N1CCC(CNS(=O)(=O)c2cccc(C(F)(F)F)c2)CC1)c1cc2ccccc2o1 | i | nt | nt | nt | nt | nt
O=C(Nc1ccc(F)c(C(F)(F)F)c1)Nc1nnc(-c2ccncc2)s1 | i | nt | nt | nt | nt | nt
C[C@@H]1CN([C@H](C)CO)C(=O)c2cc(NC(=O)Nc3ccccc3)ccc2O[C@@H](C)CCCCO[C@H]1CN(C)S(=O)(=O)c1ccc(F)cc1 | i | nt | nt | nt | nt | nt
CCCCCCC12C(=Cc3cc(C)ccc31)c1ccccc1C(CC(=O)NCc1ccccc1)N2C(=O)OC (stereo unspecified) | i | nt | nt | nt | nt | nt
SMILES | TDP2 inh | PAFAH1B3 inh | Apaf-1 inh | PAFAH2 FP inh | PAFAH1B2 FP inh | PAFAH2 confirm
O=C(COC(=O)c1n[nH]c(=O)c2ccccc12)Nc1ccccc1F | i | i | i | i | i | nt
COc1cc(/C=C/C(=O)OCC(=O)NC2CC2)cc(S(=O)(=O)N2CCc3ccccc32)c1OC | i | i | i | 53 | i | 38
N/C(Cc1ccc(Cl)cc1)=N\OC(=O)c1cccc2ccccc12 | i | i | i | i | i | nt
COC(=O)Cc1nnn2c1[C@@H](C)[C@@H](c1ccccc1Br)OC[C@H](C)C2 | i | nt | nt | nt | nt | nt
CC(C)(C)OC(=O)N1CCC(c2cc(=O)n3[nH]cc(C(=O)Nc4ccc(F)c(Cl)c4)c3n2)CC1 | i | i | i | i | i | nt
O=C(NCCc1ccc(Cl)cc1)C1CCCN1C(=O)Nc1ccc(F)cc1 (stereo unspecified) | i | i | i | i | i | nt
O=C(COC(=O)c1ccc(F)cc1)NCc1ccc(F)cc1 | i | i | i | 31 | i | i
COc1ccc(C(=O)OCC(=O)NC2CCCC2)c(OC)c1 | i | i | i | 70 | i | 56
Cc1ccc(C(=O)CN(C(=O)c2ccc(Cl)c(Cl)c2)N2C(=O)C3CCCCC3C2=O)cc1 (stereo unspecified) | i | i | i | 35 | i | 35
Cc1c(C(c2ccc(Br)cc2)c2c(C)n(C)n(-c3ccccc3)c2=O)c(=O)n(-c2ccccc2)n1C | i | i | i | 37 | i | i
CC(C)=CC(=O)OCC(=O)Nc1ccc(F)cc1Cl | i | i | i | 47 | i | 41
Cc1cc(CSc2nc(C)cc(=O)[nH]2)c2ncccc2c1 | i | i | i | i | i | nt
CCCCN1C(=O)/C(=C/C=C2\Oc3ccccc3N2CC)SC1=S | i | i | nt | i | i | nt
O=C(OCC#CCSc1nnc(-c2c[nH]c3ccccc23)o1)c1ccc(F)cc1 | i | nt | nt | nt | nt | nt
Cc1ccc(CSc2nnc(SCC(=O)N/N=C/c3c[nH]c4ccccc34)s2)cc1 | i | i | nt | 29.8 | i | 31.2
O=C(OCC1COc2ccccc2O1)c1ccccc1F (stereo unspecified) | i | i | i | 38.6 | i | i
CC(=O)Oc1cccc(-c2nc3ccccc3c(=O)o2)c1 | i | i | i | 40 | i | i
CN(C)S(=O)(=O)c1cccc(C(=O)OCC(=O)Nc2ccc3c(c2)OCCO3)c1 | i | i | i | 41.2 | i | 39.5
Cc1ccc(C(=O)O/N=C(\N)Cc2cccc3ccccc23)cc1 | i | i | i | 66.6 | i | 73.5
CC(C)(C)c1nc[nH]c(=O)c1Br | i | i | i | 63 | i | 41
C#CCNC(=O)C[C@@H]1C(=O)N(CCc2ccc(Cl)cc2)C2=CCCCC[C@]21C(=O)OC | i | nt | nt | nt | nt | nt
Cc1ccc(C(=O)CN(C(=O)c2ccc(Cl)c(Cl)c2)N2C(=O)C3CCCCC3C2=O)cc1C (stereo unspecified) | i | i | i | i | i | nt
C[C@@H]1C=CCCO[C@]12C(=O)Nc1ccccc12 | i | nt | nt | nt | nt | nt
Cc1ccc(NC2=C/C(=N/S(=O)(=O)c3cccs3)c3ccccc3C2=O)cc1C | i | i | nt | i | i | nt
O=C(COC(=O)/C=C/c1ccc(OC(F)F)cc1)NC1CCCCCCC1 | i | i | i | 66 | i | 71
SMILES | TDP2 inh | PAFAH1B3 inh | Apaf-1 inh | PAFAH2 FP inh | PAFAH1B2 FP inh | PAFAH2 confirm
Cc1cc(Br)c(NC(=O)COC(=O)C2CCCCC2)c(Br)c1 | i | i | i | 33 | i | 32
Cc1nn(C2CCS(=O)(=O)C2)c(Cl)c1/C=C/C(=O)OCC(=O)Nc1ccccc1OC(F)F (stereo unspecified) | i | i | i | 50 | i | 43
Cc1ccc2nc(-c3ccc(Br)o3)oc(=O)c2c1 | i | i | i | 66 | i | 66
CC(=O)Nc1ccc(OCC(=O)NC(C)c2ccc(F)cc2)cc1 (stereo unspecified) | i | i | i | i | i | nt
COc1ccc(Cn2ccc3ccc(-c4ccc5ccn(Cc6ccc(C#N)cc6)c5c4)cc32)cc1 | i | nt | nt | nt | nt | nt
COc1cc(Cl)c(NS(=O)(=O)c2ccc(-c3ccc(=O)[nH]n3)o2)c(OC)c1 | i | i | i | 32 | i | i
